Measured values from ChEMBL document CHEMBL1773069, “Marinoquinolines A-F, pyrroloquinolines from Ohtaekwangia kribbensis (Bacteroidetes)” (J Nat Prod, 2011).
Values after ≈ are worked out from the molar mass of the structure shown. Active and inactive are the calls of the source. No cut-off for these calls is given here.

Key:
[1] = system: Trypanosoma brucei rhodesiense; experiment: Antiparasitic activity against Trypanosoma brucei rhodesiense STIB 900 trypomastigotes; assay type: functional, organism-based
L6 = experiment: Cytotoxicity against rat L6 cells by MTT assay; assay type: cell-based
Trypanosoma cruzi = experiment: Antiparasitic activity against Trypanosoma cruzi Tulahuen C4 amastigotes; assay type: functional, organism-based
Nocardia sp. = experiment: Antibacterial activity against Nocardia flava after 24 to 48 hrs; assay type: functional
Procedure, shortened: (§1)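 Broth microdilution in 96-well plates. Bacteria were grown in EBS medium. Yeasts and fungi were grown in MYC medium (1.0% phytone peptone, 1.0% glucose, 50 mM HEPES, pH 7.0). Inoculum was test organism diluted 1:100 in medium. Compound was diluted 1:1 serially from 33.5 to […] μg/mL. Plates were shaken at 600 rpm, 30 °C, for 24–48 h. MIC was the lowest concentration preventing visible growth.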

Micrococcus luteus = experiment: Antibacterial activity against Micrococcus luteus after 24 to 48 hrs; assay type: functional; procedure, shortened: as §1
[2] = system: Schizosaccharomyces pombe; experiment: Antifungal activity against Schizosaccharomyces pombe after 24 to 48 hrs; assay type: functional; procedure, shortened: as §1
Mucor hiemalis = experiment: Antifungal activity against Mucor hiemalis after 24 to 48 hrs; assay type: functional; procedure, shortened: as §1
Rhodotorula glutinis = experiment: Antifungal activity against Rhodotorula glutinis after 24 to 48 hrs; assay type: functional; procedure, shortened: as §1
Escherichia coli [3] = experiment: Antimicrobial activity against Escherichia coli after 24 to 48 hrs; assay type: functional, organism-based; procedure, shortened: as §1
L929 = experiment: Cytotoxicity against mouse L929 cells after 5 days by MTT assay; assay type: functional, cell-based; conditions: L929, 120 h
Procedure, shortened: (§2)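 Culture media were DMEM for KB-3-1 and L929, EBM-2 for HUVEC and RPMI for MCF-7, each with 10% FBS, at 37 °C under 10% CO2. Serial dilutions from a 1 mg/mL methanol stock were added to cell suspension (50 000/mL). After 5 days, MTT was read at 590 nm. IC50 (50% growth inhibition versus control) came from dose–response curves. Methanol served as negative control.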

MCF7 = experiment: Cytotoxicity against human MCF7 cells after 5 days by MTT assay; assay type: functional, cell-based; conditions: MCF7, 120 h; procedure, shortened: as §2
[4] = Cytotoxicity against human KB-3-1 cells after 5 days by MTT assay; assay type: functional, cell-based; conditions: KB 3-1, 120 h; procedure, shortened: as §2
HUVEC = experiment: Cytotoxicity against HUVEC after 5 days by MTT assay; assay type: cell-based; conditions: Homo sapiens, 120 h; procedure, shortened: as §2
Plasmodium falciparum = experiment: Antimalarial activity against Plasmodium falciparum K1 intra-erythrocytic form; assay type: functional, organism-based
Leishmania donovani = experiment: Antileishmanial activity against Leishmania donovani MHOM-ET-67/L82 axenic amastigotes; assay type: functional, organism-based
Escherichia coli [5] = experiment: Antimicrobial activity against Escherichia coli at 33.5 ug/ml after 24 to 48 hrs; assay type: functional, organism-based
[6] = system: Schizosaccharomyces pombe; experiment: Antifungal activity against Schizosaccharomyces pombe at 33.5 ug/ml after 24 to 48 hrs; assay type: functional, organism-based

Question: With `Nc1nc(N)nc(Nc2ccc([As]3SCC(CO)S3)cc2)n1` (centres undefined) [MELARSOPROL] as the compound, how does the IC50 [1] read?
Answer: 0.012 µM

Question: Which results are given for `Oc1ccc(Cc2nc3ccccc3c3cc[nH]c23)cc1` [MARINOQUINOLINE D]?
Answer: IC50 (L6): 66.4 µM; IC50 [1]: 61.2 µM; IC50 (Trypanosoma cruzi): 27 µM; Activity (Nocardia sp.): inactive; Activity (Micrococcus luteus): inactive; Activity [2]: inactive; Activity (Mucor hiemalis): inactive; Activity (Rhodotorula glutinis): inactive; Activity (Escherichia coli [3]): inactive; IC50 (L929): 1.1 µg/mL (≈ 4.01 µM); IC50 (MCF7): 3.2 µg/mL (≈ 11.7 µM); IC50 [4]: 3.2 µg/mL (≈ 11.7 µM); IC50 (HUVEC): 2.5 µg/mL (≈ 9.11 µM); IC50 (Plasmodium falciparum): 15 µM; IC50 (Leishmania donovani): 120 µM

Question: Which IC50 (L6) does the source give for `COc1cc([C@@H]2c3cc4c(cc3[C@H](O)[C@H]3COC(=O)[C@H]23)OCO4)cc(OC)c1OC` [PODOFILOX] here?
Answer: 0.021 µM

Question: For `Cc1nc2ccccc2c2cc[nH]c12` [MARINOQUINOLINE A], which IC50 (L6) is on record?
Answer: 30.6 µM

Question: What about the IC50 [1] of the same compound?
Answer: 54.4 µM

Question: And the IC50 (Trypanosoma cruzi)?
Answer: 29.5 µM

Question: And the IC50 (L929)?
Answer: 5.5 µg/mL (≈ 30.2 µM)

Question: And the IC50 (MCF7)?
Answer: 3.5 µg/mL (≈ 19.2 µM)

Question: What about the IC50 [4] of the same compound?
Answer: 2.2 µg/mL (≈ 12.1 µM)

Question: And the IC50 (HUVEC)?
Answer: 1.5 µg/mL (≈ 8.23 µM)

Question: And the IC50 (Plasmodium falciparum)?
Answer: 9.8 µM

Question: What about the IC50 (Leishmania donovani) of the same compound?
Answer: > 549 µM

Question: What about the Activity (Escherichia coli [5]) of the same compound?
Answer: Active

Question: What does the source list for `c1ccc2c(c1)nc(-c1c[nH]c3ccccc13)c1[nH]ccc12` [MARINOQUINOLINE E]?
Answer: IC50 (L6): 35.6 µM; IC50 [1]: 51.5 µM; IC50 (Trypanosoma cruzi): 23.6 µM; MIC (Nocardia sp.): 33.5 µg/mL (≈ 118 µM); MIC (Micrococcus luteus): 33.5 µg/mL (≈ 118 µM); MIC [2]: 33.5 µg/mL (≈ 118 µM); MIC (Mucor hiemalis): 33.5 µg/mL (≈ 118 µM); MIC (Rhodotorula glutinis): 33.5 µg/mL (≈ 118 µM); IC50 (L929): 5.5 µg/mL (≈ 19.4 µM); IC50 (MCF7): 1.9 µg/mL (≈ 6.71 µM); IC50 [4]: 4.5 µg/mL (≈ 15.9 µM); IC50 (HUVEC): 5.8 µg/mL (≈ 20.5 µM); IC50 (Plasmodium falciparum): 7.6 µM; IC50 (Leishmania donovani): 63.9 µM

Question: Which IC50 (L6) does the source give for `O=C(c1c[nH]c2ccccc12)c1nc2ccccc2c2cc[nH]c12` [MARINOQUINOLINE F] here?
Answer: 12.5 µM

Question: What about the IC50 [1] of the same compound?
Answer: 39 µM

Question: What about the IC50 (Trypanosoma cruzi) of the same compound?
Answer: 21.8 µM

Question: What about the IC50 (L929) of the same compound?
Answer: 4.1 µg/mL (≈ 13.2 µM)

Question: And the IC50 (MCF7)?
Answer: 1.6 µg/mL (≈ 5.14 µM)

Question: And the IC50 [4]?
Answer: 0.3 µg/mL (≈ 0.964 µM)

Question: And the IC50 (HUVEC)?
Answer: 2.8 µg/mL (≈ 8.99 µM)

Question: What about the IC50 (Plasmodium falciparum) of the same compound?
Answer: 1.7 µM

Question: And the IC50 (Leishmania donovani)?
Answer: 16.1 µM

Question: What about the Activity [6] of the same compound?
Answer: Active

Question: For `CC[C@]1(O)C[C@@H]2CN(CCc3c([nH]c4ccccc34)[C@@](C(=O)OC)(c3cc4c(cc3OC)N(C)[C@H]3[C@@](O)(C(=O)OC)[C@H](OC(C)=O)[C@]5(CC)C=CCN6CC[C@]43[C@@H]65)C2)C1` [VINBLASTINE], which IC50 (L929) is on record?
Answer: 0.018 µg/mL (≈ 0.0222 µM)

Question: What about the IC50 [4] of the same compound?
Answer: 0.0086 µg/mL (≈ 0.0106 µM)

Question: What does the source list for `c1ccc(Cc2nc3ccccc3c3cc[nH]c23)cc1` [MARINOQUINOLINE C]?
Answer: IC50 (L6): 39.1 µM; IC50 [1]: 42.2 µM; IC50 (Trypanosoma cruzi): 28.3 µM; MIC [2]: 33.5 µg/mL (≈ 130 µM); MIC (Rhodotorula glutinis): 33.5 µg/mL (≈ 130 µM); IC50 (L929): 5.4 µg/mL (≈ 20.9 µM); IC50 (MCF7): 2.6 µg/mL (≈ 10.1 µM); IC50 [4]: 2 µg/mL (≈ 7.74 µM); IC50 (HUVEC): 0.55 µg/mL (≈ 2.13 µM); IC50 (Plasmodium falciparum): 5.5 µM; IC50 (Leishmania donovani): 58.8 µM
